ChEMBL document CHEMBL1149329, “Synthesis and biological activity of sulfonamide derivatives of epipodophyllotoxin” (J Med Chem, 2004)
Where “and” joins values, the source holds several entries; their conditions need not be identical. Equal values may be shown once.

Key:
[1] = system: L1210; test: Percent of L1210 cells in the G2+M phase of the cell cycle at a compound concentration of 2.5 uM; format: functional, Mus musculus
Procedure, shortened: (§1)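 L1210 cells (2.5 × 10⁵ cells/mL) were incubated for 21 h with compound at the stated concentration. Flow cytometry was run on 10⁴ cells per sample, and the percentage of cells in G2+M was recorded.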

[2] = molecular target: DNA topoisomerase II (Homo sapiens) (UniProt P11388+Q02880); test: Inhibition of human DNA Topoisomerase II mediated DNA cleavage through the stabilization of transient DAN/topoisomerase II cleavage complex; format: protein assay
Procedure, shortened: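 Supercoiled pBS DNA (0.1 μg) preincubated 15 min at 30 °C with drug at 50 μM in 50 mM Tris-HCl pH 7.5, 1 mM ATP, 120 mM KCl, 10 mM MgCl2, 0.5 mM DTT, 0.1 mM EDTA, BSA. Two units human topo II added, 30 min at 30 °C. SDS/proteinase K digestion 30 min at 55 °C. 1% agarose gel with ethidium bromide; linear DNA percentage read, mean of three independent experiments.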

[3] = system: L1210; test: Inhibitory concentration required to reduce 50 percent L1210 cell growth; format: functional, cell-based; details: Mus musculus
Procedure, shortened: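 L1210 cells were grown in RPMI 1640 with 10% fetal calf serum, 2 mM glutamine, antibiotics and 10 mM HEPES (pH 7.4). Cells were exposed to compound for 48 h. MTT was then added for 4 h at 37 °C, and formazan was dissolved in DMSO and read at 540 nm. IC50 is the concentration reducing OD by 50%, from linear regression on the linear part of the curve. Triplicate.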

[4] = system: L1210; test: Percent of L1210 cells in the G2+M phase of the cell cycle at a compound concentration of 0.5 uM; format: functional, Mus musculus; procedure, shortened: as §1
[5] = system: P388; test: Antitumor activity against P388 leukemia at dose range of 3.12-50 mg/kg on day 1, activity expressed as maximum tolerated dose; format: functional, Mus musculus
[6] = system: P388; test: Median survival time of treated animals/median survival time of control animals; format: functional, Mus musculus
[7] = system: P388; test: Evaluated for long-term survivors scored at day 60; 0/6; format: functional, Mus musculus
[8] = system: L1210; test: Percent of L1210 cells in the G2+M phase of the cell cycle at a compound concentration of 25 uM; format: functional, Mus musculus; procedure, shortened: as §1
[9] = system: L1210; test: Percent of L1210 cells in the G2+M phase of the cell cycle at a compound concentration of 0.25 uM; format: functional, Mus musculus; procedure, shortened: as §1
[10] = system: A549; test: Antitumor activity against A549 non small cell carcinoma at dose range of 25-100 mg/kg on day 14, 21, 28; activity expressed as maximum tolerated dose; format: functional, Homo sapiens
Procedure, shortened: (§2)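 A549 human lung tumour cells were implanted orthotopically, 10⁶ cells through the chest wall into the left pleural space of anaesthetised BALB/C nude mice. Once tumours were established, drug was given iv on days 14, 21 and 28 after tumour cell injection. The endpoint was life span, expressed as T/C (%) = median survival time of treated/control × 100. MTD was the dose causing no toxic death and/or no weight loss >20%.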

[11] = system: P388; test: Antitumor activity against P388 leukemia at dose range of 12.5-200 mg/kg on day 1, activity expressed as maximum tolerated dose; format: functional, Mus musculus
[12] = system: L1210; test: […] antiproliferative activity against L1210 cell line; format: functional; details: Mus musculus
[13] = system: MDA-MB-231; test: […] antiproliferative activity against MDA-MB-231 cell line; format: functional; details: Homo sapiens
[14] = system: L1210; test: Percent of L1210 cells in the G2+M phase of the cell cycle at a compound concentration of 0.2 uM; format: functional, Mus musculus; procedure, shortened: as §1
[15] = system: DU-145; test: […] antiproliferative activity against DU-145 cell line; format: functional; details: Homo sapiens
[16] = system: P388; test: Antitumor activity against P388 leukemia at dose range of 6.25-100 mg/kg on day 1, activity expressed as maximum tolerated dose; format: functional, Mus musculus
[17] = system: HT-29; test: […] antiproliferative activity against HT-29 cell line; format: functional; details: Homo sapiens
[18] = system: NCI-H69; test: […] antiproliferative activity against NCI-H69 cell line; format: functional; details: Homo sapiens
[19] = system: P388; test: […] antiproliferative activity against P388 cell line; format: functional; details: Mus musculus
[20] = system: A549; test: […] antiproliferative activity against A549 cell line; format: functional; details: Homo sapiens
[21] = system: K562; test: […] antiproliferative activity against K-562 cell line; format: functional; details: Homo sapiens
[22] = system: SK-N-MC; test: […] antiproliferative activity against SK-N-MC cell line; format: functional; details: Homo sapiens
[23] = system: IGROV-1; test: […] antiproliferative activity against IGROV1 cell line; format: functional; details: Homo sapiens
[24] = system: A-431; test: […] antiproliferative activity against A431 cell line; format: functional; details: Homo sapiens
[25] = system: P388; test: Antitumor activity against P388 leukemia at dose range of 1.56-25 mg/kg on day 1, activity expressed as maximum tolerated dose; format: functional, Mus musculus
[26] = system: A549; test: Antitumor activity against A549 non small cell carcinoma at dose range of 3.12-12.5 mg/kg on day 14, 21, 28; activity expressed as maximum tolerated dose; format: functional, Homo sapiens; procedure, shortened: as §2
[27] = system: L1210; test: Percent of L1210 cells in the G2+M phase of the cell cycle at a compound concentration of 5 uM; Toxic at 10 uM; format: functional, Mus musculus; procedure, shortened: as §1

Compound	Effect [1]	Activity [2]	IC50 [3]	T/C [6]	LTS [7]	further results
COc1cc([C@@H]2c3cc4c(cc3[C@@H](N)[C@H]3COC(=O)[C@H]23)OCO4)cc(OC)c1O	57%	0	630 nM	–	–	–
COc1cc([C@@H]2c3cc4c(cc3[C@@H](NS(=O)(=O)c3cccs3)[C@H]3COC(=O)[C@H]23)OCO4)cc(OC)c1O	–	9	170 nM	102%	0	Effect [4]: 71%; MTD [5]: 12.5
CCCCCCCCCCCCCCCCS(=O)(=O)N[C@@H]1c2cc3c(cc2[C@@H](c2cc(OC)c(O)c(OC)c2)[C@H]2C(=O)OC[C@@H]21)OCO3	–	0	5500 nM	–	–	Effect [8]: 73%
CCCCN(CCCC)S(=O)(=O)N[C@@H]1c2cc3c(cc2[C@@H](c2cc(OC)c(O)c(OC)c2)[C@H]2C(=O)OC[C@@H]21)OCO3	60%	0	510 nM	–	–	–
COc1cc([C@@H]2c3cc4c(cc3[C@@H](NS(=O)(=O)N3CCOCC3)[C@H]3COC(=O)[C@H]23)OCO4)cc(OC)c1O	–	31	100 nM	235% and 155%	0	Effect [9]: 76%; MTD [10]: 50; MTD [11]: 200
CCCCS(=O)(=O)N[C@@H]1c2cc3c(cc2[C@@H](c2cc(OC)c(O)c(OC)c2)[C@H]2C(=O)OC[C@@H]21)OCO3	–	10	33 nM	161% and 105%	0	IC50 [12]: 33.5 nM; IC50 [13]: 69.2 nM; Effect [14]: 75%; IC50 [15]: 304 nM; MTD [10]: 50; MTD [16]: 100; IC50 [17]: 237 nM; IC50 [18]: 316 nM; IC50 [19]: 16.1 nM; IC50 [20]: 62.6 nM; IC50 [21]: 139 nM; IC50 [22]: 85.7 nM; IC50 [23]: 61.4 nM; IC50 [24]: 142 nM
COc1cc([C@@H]2c3cc4c(cc3[C@@H](N=[N+]=[N-])[C@H]3COC(=O)[C@H]23)OCO4)cc(OC)c1O	61%	44	570 nM	–	–	–
CCN(CC)S(=O)(=O)N[C@@H]1c2cc3c(cc2[C@@H](c2cc(OC)c(O)c(OC)c2)[C@H]2C(=O)OC[C@@H]21)OCO3	–	24	83 nM	106% and 120%	0	Effect [9]: 86%; MTD [25]: 25; MTD [26]: 6.25
COc1cc([C@@H]2c3cc4c(cc3[C@@H](NS(C)(=O)=O)[C@H]3COC(=O)[C@H]23)OCO4)cc(OC)c1O	–	50	70 nM	–	–	Effect [4]: 77%
COc1cc([C@@H]2c3cc4c(cc3[C@@H](NS(=O)(=O)c3ccc(S(C)(=O)=O)cc3)[C@H]3COC(=O)[C@H]23)OCO4)cc(OC)c1O	75%	10	550 nM	–	–	–
COc1cc([C@@H]2c3cc4c(cc3[C@@H](NS(=O)(=O)c3c(F)c(F)c(F)c(F)c3F)[C@H]3COC(=O)[C@H]23)OCO4)cc(OC)c1O	–	0	1000 nM	–	–	Effect [27]: 52%
